From the RNAGym collection of RNA variant scans (doi:10.1038/s41586-018-0170-7)

B1: tRNA (parent)
chain: GUUCCGUUGGCGUAAUGGUAACGCGUCUCCCUCCUAAGGAGAAGACUGCGGGUUCGAGUCCCGUACGGAACG

Variants of: B1
Assay: yeast fitness, log relative to wild type (ln ratio); higher = fitter; tRNA-Arg(CCU), competitive growth, 37 C, 1 M NaCl
How it was run: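 BY4742 cells without the chromosomal tRNA-Arg(CCU) gene carried a combinatorial variant library on a HIS3 centromeric plasmid, from two independent transformations. After 4 generations in SC-HIS at 30 °C, pools spent ~6.5 generations (~26.5 h) in SC-HIS 1M NaCl at 37 °C, giving three outputs per input, and 125 bp paired-end Illumina reads counted the variants. Fitness is the natural log of each genotype's generations over the wild type's, with generations taken as OD-scaled log2 output/input frequency weighted by inverse variance across replicates.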

| Variant | yeast fitness (ln) |
| --- | --- |
| U2G A43C C46U C66U A69G A70G C71U | -0.244 |
| G6U A43C C66U A69G C71U | -0.394 |
| U2C C46U A69G A70U | -0.0822 |
| U2G G6U A43C C46U C66U A69G A70U C71U | -0.4 |
| G1A U2C G6U C27U A70U C71U | -0.287 |
| G6A A43C C46U A70U | -0.117 |
| G6A A43C C46U A70G | -0.0876 |
| G1A U2C G6A C46U C66U | -0.16 |
| U2G C27U A69G A70U | -0.0281 |
| U2G C27U A69G A70G | -0.217 |
| G6A C27U C66U A70G C71U | -0.249 |
| G1A A43C C66U A69G A70G C71U | -0.293 |
| G1A U2C G6A C46U C66U A70U C71U | -0.0901 |
| G1A U2C G6U C27U A43C C46U C66U A70G C71U | -0.0871 |
| U2G C27U A43C C71U | -0.157 |
| U2C G6U A43C C66A A70G | -0.0246 |
| G1A U2C G6A C46U C66U A70U | -0.182 |
| G1A U2C G6U A43C C46U A69G A70G | -0.126 |
| U2C G6A C27U A43C A70U C71U | -0.243 |
| G1A U2G G6A C27U C46U C71U | -0.182 |
| U2G G6A A43C C46U C66U | -0.147 |
| G1A U2C G6U C46U C66A | -0.141 |
| G1A G6U C27U A43C C46U C71U | -0.212 |
| U2C G6A C46U C66A A70U C71U | -0.0695 |

| Variant | yeast fitness (ln) |
| --- | --- |
| U2G C27U | -0.0566 |
| U2G A43C A69G A70G C71U | -0.168 |
| G6U C27U A43C A69G A70G | -0.401 |
| C46U A69G A70G C71U | -0.237 |
| G1A G6U C27U A43C C46U C66A A69G A70G | -0.432 |
| U2C G6U C27U C46U C66U | -0.183 |
| G6U A43C A69G A70U | -0.371 |
| G1A U2G A43C C46U A69G A70G C71U | -0.226 |
| G1A U2G C27U A43C C46U A69G C71U | -0.239 |
| G1A U2G G6U C46U A70G | -0.282 |
| G1A A43C A69G C71U | -0.0687 |
| G1A U2G G6A C27U A43C C71U | -0.357 |
| U2C C46U C66A A70U | 0.075 |
| G1A C46U C66A A69G A70G | -0.183 |
| G6A C27U A43C C46U C66A C71U | -0.328 |
| U2G C27U C66A | -0.0584 |
| G1A U2G C46U C66U A70G | -0.148 |
| C46U C66U A69G C71U | -0.396 |
| G1A G6U C71U | -0.481 |
| C27U A43C C66A A69G A70G C71U | -0.369 |
| G1A G6A C66A A70U | -0.0411 |
| G1A G6U C66A A69G C71U | -0.032 |
| G1A U2C C27U A43C C66U A70U | -0.179 |
| U2G G6U C66A A70U C71U | -0.0189 |

| Variant | yeast fitness (ln) |
| --- | --- |
| U2G G6A A43C C46U A69G A70U | -0.123 |
| U2G A43C C46U C66U A70G | -0.0585 |
| U2G A43C C46U C66U A70U | -0.101 |
| U2C C27U C46U A69G A70G | -0.0283 |
| G1A G6U A43C C46U C66A A69G A70U | -0.474 |
| G6A C27U A70U | -0.17 |
| G1A U2C C27U A43C C66U A70U C71U | -0.244 |
| U2G C27U A43C C46U C66U A69G | -0.231 |
| G1A U2G C27U A43C A69G A70U C71U | -0.353 |
| U2G G6U C27U A69G A70G | -0.246 |
| G1A U2C A43C C46U A69G A70G C71U | -0.00408 |
| G1A U2C G6A C27U A43C C46U A70G | 0.0488 |
| G1A U2G C27U A69G C71U | -0.251 |
| U2G G6U A43C C46U A69G A70G C71U | -0.223 |
| G1A U2C G6U A70G C71U | -0.0526 |
| G1A U2C C27U C46U C66A A69G A70G C71U | -0.294 |
| G1A U2C C27U A43C C46U C66U C71U | -0.241 |
| G1A U2G C27U A43C A70G C71U | -0.246 |
| U2G C27U A70G | -0.136 |
| U2C C66A A70U | -0.0514 |
| U2C C27U C46U C66U A69G C71U | -0.243 |
| U2C G6U C27U C66A A70G | -0.0277 |
| U2C G6U C27U C66A A70U | -0.16 |
| G1A G6A C46U A69G A70U C71U | -0.256 |

| Variant | yeast fitness (ln) |
| --- | --- |
| G1A U2C G6U C27U C66U A69G A70U | -0.245 |
| G1A U2C G6U C46U C66A A69G A70G C71U | -0.0207 |
| G1A U2C A43C C46U C66A A69G A70G C71U | -0.0434 |
| G1A G6U C27U A43C C46U C66A A70U | -0.359 |
| U2C G6U C27U C66A A69G A70G | -0.0927 |
| U2C C46U C66A A70U C71U | -0.0668 |
| G1A U2G G6U C27U C46U C66U | -0.271 |
| U2C G6U A43C C66U A70G C71U | -0.172 |
| G1A U2G G6U C27U A43C C46U C66U C71U | -0.526 |
| U2C G6U A43C C66A A70U C71U | -0.272 |
| G1A U2G C27U A43C C46U C66U A69G A70U C71U | -0.5 |
| U2G C71U | -0.0549 |
| U2C G6U C27U A43C A70U C71U | -0.253 |
| U2C C66U A70G | -0.00448 |
| U2G G6A A43C C46U C66U A70U | -0.000672 |
| G6U C27U A43C C46U C66U A69G A70G | -0.396 |
| G1A C27U C46U A69G | -0.304 |
| G1A U2G G6A C46U A69G C71U | -0.193 |
| U2G G6A C27U C46U C66U A69G A70G | -0.199 |
| U2G G6U C27U A70U | -0.397 |
| U2C C27U C46U A69G A70G C71U | -0.0348 |
| U2G C27U A43C C46U C66U A69G A70U | -0.221 |
| U2C G6U C27U A43C C46U C66A A70G C71U | -0.0138 |
| A43C C46U C66U A69G A70G | -0.117 |

| Variant | yeast fitness (ln) |
| --- | --- |
| G1A G6U C27U A43C C46U C66U A69G A70U | -0.452 |
| C27U A43C A70G C71U | -0.112 |
| U2C G6U C27U C46U C66A A70U C71U | -0.161 |
| G6A C27U C46U C66U A69G A70G C71U | -0.215 |
| G1A U2C G6A A43C C46U C66U C71U | -0.246 |
| U2C G6A C27U C46U C66U A70G | -0.0278 |
| G1A U2G C66U | -0.159 |
| G6A C27U A43C C66A A69G A70G C71U | -0.262 |
| U2G G6U C66U A69G A70U | -0.409 |
| U2C G6A C27U C46U A70G C71U | -0.239 |
| C46U C66U A70G | -0.0429 |
| G6U C27U C66U A70G C71U | -0.37 |
| U2C A43C C46U A69G A70G C71U | -0.00607 |
| U2C C27U C66U A69G C71U | -0.303 |
| U2C G6U A43C C46U C66A A70G C71U | 0.00139 |
| U2C G6U A69G A70G C71U | -0.325 |
| U2G G6A C27U A43C C46U | -0.0569 |
| G6U C46U A70G | -0.284 |
| G6A A43C C46U C71U | -0.117 |
| U2G G6A C27U A43C C46U C66U | -0.102 |
| G6U C27U A43C C66A | -0.0198 |
| U2G G6U C27U A43C C46U A69G A70G | -0.242 |
| U2C C27U C46U C66A A70U | -0.0366 |
| G1A U2G G6U A43C A69G A70U | -0.456 |

| Variant | yeast fitness (ln) |
| --- | --- |
| G6U C27U C66A A69G | -0.0157 |
| G1A G6U A43C C71U | -0.101 |
| U2C G6U C27U C46U | -0.0552 |
| G1A U2G G6A C27U C46U C66U C71U | -0.196 |
| U2C C66A A70G C71U | -0.196 |
| U2C G6A C27U A70U C71U | -0.141 |
| G1A U2G C27U A43C C66U A69G A70U C71U | -0.332 |
| G1A U2C G6A C27U A43C A70U | -0.0697 |
| G6U A43C C66A A69G A70U C71U | -0.39 |
| G1A U2G G6A C46U C66A A70U | -0.189 |
| G1A U2G C66U A69G A70G C71U | -0.165 |
| G6U C46U C66U A69G A70U | -0.235 |
| G1A U2G C27U A43C C46U C66U C71U | -0.277 |
| G1A U2G G6A A43C C66U A69G A70G C71U | -0.612 |
| G1A U2C A43C A70U | -0.108 |
| G1A G6A C27U | -0.134 |
| G6A C27U C66A A69G A70G C71U | -0.288 |
| G1A G6U C66U A70G C71U | -0.272 |
| U2C G6A A43C A69G A70G C71U | -0.153 |
| G1A U2C G6U C27U A43C C46U C66A A70U | -0.0771 |
| G1A C27U A43C C46U A69G A70G | -0.183 |
| G1A G6A C27U C66U A69G A70U | -0.324 |
| G6U C27U A43C A69G A70G C71U | -0.49 |
| U2G G6U C66U A69G A70G C71U | -0.235 |

| Variant | yeast fitness (ln) |
| --- | --- |
| G1A C27U A43C C46U A70G C71U | -0.153 |
| U2C C66A A69G A70G | -0.0883 |
| U2C C66A A69G A70U | -0.0958 |
| U2C G6A A43C C46U C71U | -0.0721 |
| U2G G6U A43C C46U C66A A69G A70G C71U | -0.228 |
| G1A G6A C27U A70U C71U | -0.23 |
| G1A U2G C27U C66U A69G A70U C71U | -0.511 |
| G6A C66U A70G | -0.00631 |
| U2C G6A A43C C46U C66A C71U | -0.127 |
| G6A C27U C46U C66U A69G A70U | -0.196 |
| G1A U2G C27U C46U C66U A70U C71U | -0.434 |
| G1A U2G G6A A43C C46U C66U A70U C71U | -0.086 |
| U2C C66U A69G C71U | -0.311 |
| G1A U2G C27U A43C C46U C66A | -0.106 |
| G6A A70G | -0.194 |
| U2G G6A A43C C66U A69G C71U | -0.284 |
| G1A U2G G6A C46U C66U A69G C71U | -0.253 |
| G6U C27U C46U A69G A70G C71U | -0.342 |
| G1A U2G A43C C46U C66U C71U | -0.223 |
| G1A A43C A70G C71U | -0.095 |
| U2C C27U A43C C46U A69G A70G | -0.0239 |
| G1A G6A C27U C66A A69G A70G C71U | -0.392 |
| U2C G6A A43C C46U C66U A70G C71U | -0.0112 |
